# The M2OR odorant receptor database
# Columns and labels:
# Conditions in all cases: stereoisomer not certain
# [1] = target: T1, OR5M3 (Homo sapiens) (UniProt Q8NGP4)
# T1 sequence (whole entry): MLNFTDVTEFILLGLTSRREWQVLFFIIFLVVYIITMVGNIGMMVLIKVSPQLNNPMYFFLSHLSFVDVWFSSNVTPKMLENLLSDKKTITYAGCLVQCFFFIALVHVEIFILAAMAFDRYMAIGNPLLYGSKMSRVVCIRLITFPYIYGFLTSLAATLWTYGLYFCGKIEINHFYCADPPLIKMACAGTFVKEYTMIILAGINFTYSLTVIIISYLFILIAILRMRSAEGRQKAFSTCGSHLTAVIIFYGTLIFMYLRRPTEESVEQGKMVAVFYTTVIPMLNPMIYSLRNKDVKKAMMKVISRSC
# Outline: (§1)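 Transient luciferase assays in mammalian cell lines were common, though methods varied by source. The values come from published papers and their supplementary material, with extra details from the original authors when needed. Responsive refers to a measured signal the original authors judged statistically different from baseline, and non-responsive (inactive) to the remainder.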
# [2] = target: T2, OR5K3 (Homo sapiens) (UniProt A6NET4)
# T2 sequence (whole entry): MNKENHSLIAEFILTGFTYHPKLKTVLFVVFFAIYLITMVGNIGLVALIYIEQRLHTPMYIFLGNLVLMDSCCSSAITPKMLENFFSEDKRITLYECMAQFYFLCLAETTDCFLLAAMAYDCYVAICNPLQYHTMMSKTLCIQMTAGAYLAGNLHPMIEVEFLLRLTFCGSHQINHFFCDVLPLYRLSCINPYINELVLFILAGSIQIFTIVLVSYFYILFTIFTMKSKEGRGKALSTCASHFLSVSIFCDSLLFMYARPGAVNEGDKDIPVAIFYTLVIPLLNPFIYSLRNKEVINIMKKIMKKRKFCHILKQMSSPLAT
# Outline: as §1
# [3] = target: T3, OR5K4 (Homo sapiens) (UniProt A6NMS3)
# T3 sequence (whole entry): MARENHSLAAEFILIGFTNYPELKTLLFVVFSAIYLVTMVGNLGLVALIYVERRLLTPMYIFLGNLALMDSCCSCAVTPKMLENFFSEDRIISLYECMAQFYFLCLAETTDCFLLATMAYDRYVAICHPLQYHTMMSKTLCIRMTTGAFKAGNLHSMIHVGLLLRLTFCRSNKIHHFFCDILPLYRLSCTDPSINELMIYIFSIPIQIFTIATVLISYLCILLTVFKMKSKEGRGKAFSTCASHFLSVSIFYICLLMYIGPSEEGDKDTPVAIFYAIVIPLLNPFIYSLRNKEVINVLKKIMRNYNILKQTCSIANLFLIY
# Outline: as §1
# [4] = target: T4, OR5L1 (Homo sapiens) (UniProt Q8NGL2)
# T4 sequence (whole entry): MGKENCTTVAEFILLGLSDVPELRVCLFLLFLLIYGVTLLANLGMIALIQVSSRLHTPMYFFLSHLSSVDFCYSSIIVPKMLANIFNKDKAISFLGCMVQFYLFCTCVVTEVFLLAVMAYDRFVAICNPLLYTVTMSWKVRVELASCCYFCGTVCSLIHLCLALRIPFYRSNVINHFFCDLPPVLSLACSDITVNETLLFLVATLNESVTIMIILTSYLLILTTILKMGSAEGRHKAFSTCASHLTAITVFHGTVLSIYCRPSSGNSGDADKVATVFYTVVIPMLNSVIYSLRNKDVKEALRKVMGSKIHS
# Outline: as §1
# [5] = target: T5, OR5M1 (Homo sapiens) (UniProt Q8NGP8)
# T5 sequence (whole entry): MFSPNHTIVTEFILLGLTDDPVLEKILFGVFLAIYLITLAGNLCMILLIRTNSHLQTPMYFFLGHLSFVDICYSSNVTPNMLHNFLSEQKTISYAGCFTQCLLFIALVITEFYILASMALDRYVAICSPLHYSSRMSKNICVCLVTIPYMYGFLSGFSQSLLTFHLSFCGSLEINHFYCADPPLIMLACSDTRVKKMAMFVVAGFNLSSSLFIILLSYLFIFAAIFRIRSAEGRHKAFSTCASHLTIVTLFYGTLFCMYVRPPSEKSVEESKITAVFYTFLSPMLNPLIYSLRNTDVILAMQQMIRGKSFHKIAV
# Outline: as §1
# [6] = target: T6, OR5M10 (Homo sapiens) (UniProt Q6IEU7)
# T6 sequence (whole entry): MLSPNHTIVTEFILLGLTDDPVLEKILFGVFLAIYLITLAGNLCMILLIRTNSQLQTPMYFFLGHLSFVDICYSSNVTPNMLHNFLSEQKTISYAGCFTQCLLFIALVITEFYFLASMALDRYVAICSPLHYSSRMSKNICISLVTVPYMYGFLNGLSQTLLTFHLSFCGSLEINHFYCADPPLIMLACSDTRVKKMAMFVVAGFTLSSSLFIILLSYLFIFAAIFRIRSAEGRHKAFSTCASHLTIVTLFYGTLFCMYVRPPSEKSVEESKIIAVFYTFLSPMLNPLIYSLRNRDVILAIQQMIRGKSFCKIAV
# Outline: as §1
# [7] = target: T7, OR5M11 (Homo sapiens) (UniProt Q96RB7)
# T7 sequence (whole entry): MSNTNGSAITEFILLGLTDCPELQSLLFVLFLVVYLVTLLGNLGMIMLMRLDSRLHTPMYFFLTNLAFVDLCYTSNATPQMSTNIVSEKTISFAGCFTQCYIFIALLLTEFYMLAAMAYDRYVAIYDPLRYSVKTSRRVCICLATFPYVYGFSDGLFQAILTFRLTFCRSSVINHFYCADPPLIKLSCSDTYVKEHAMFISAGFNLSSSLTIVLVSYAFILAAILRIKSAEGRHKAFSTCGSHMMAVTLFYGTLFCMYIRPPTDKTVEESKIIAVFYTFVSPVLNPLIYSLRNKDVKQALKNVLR
# Outline: as §1
# [8] = target: T8, OR5M8 (Homo sapiens) (UniProt Q8NGP6)
# T8 sequence (whole entry): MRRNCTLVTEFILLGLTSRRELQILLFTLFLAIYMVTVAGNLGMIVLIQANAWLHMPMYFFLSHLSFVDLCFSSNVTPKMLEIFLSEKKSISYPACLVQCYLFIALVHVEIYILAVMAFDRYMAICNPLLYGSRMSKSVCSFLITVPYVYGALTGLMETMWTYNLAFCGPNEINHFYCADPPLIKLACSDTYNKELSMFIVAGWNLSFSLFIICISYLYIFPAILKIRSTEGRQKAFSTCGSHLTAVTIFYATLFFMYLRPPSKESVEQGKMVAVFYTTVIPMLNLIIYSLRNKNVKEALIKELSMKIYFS
# Outline: as §1
# [9] = target: T9, OR5M9 (Homo sapiens) (UniProt Q8NGP3)
# T9 sequence (whole entry): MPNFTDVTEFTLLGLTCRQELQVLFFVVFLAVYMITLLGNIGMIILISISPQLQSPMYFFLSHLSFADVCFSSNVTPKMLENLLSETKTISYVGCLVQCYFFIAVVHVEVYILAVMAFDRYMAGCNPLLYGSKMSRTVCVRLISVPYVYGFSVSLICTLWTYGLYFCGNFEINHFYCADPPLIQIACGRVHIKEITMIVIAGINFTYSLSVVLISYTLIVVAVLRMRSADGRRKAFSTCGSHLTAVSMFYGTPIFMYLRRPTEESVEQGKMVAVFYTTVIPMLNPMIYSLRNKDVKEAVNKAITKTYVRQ
# Outline: as §1
# [10] = target: T10, OR5P2 (Homo sapiens) (UniProt Q8WZ92)
# T10 sequence (whole entry): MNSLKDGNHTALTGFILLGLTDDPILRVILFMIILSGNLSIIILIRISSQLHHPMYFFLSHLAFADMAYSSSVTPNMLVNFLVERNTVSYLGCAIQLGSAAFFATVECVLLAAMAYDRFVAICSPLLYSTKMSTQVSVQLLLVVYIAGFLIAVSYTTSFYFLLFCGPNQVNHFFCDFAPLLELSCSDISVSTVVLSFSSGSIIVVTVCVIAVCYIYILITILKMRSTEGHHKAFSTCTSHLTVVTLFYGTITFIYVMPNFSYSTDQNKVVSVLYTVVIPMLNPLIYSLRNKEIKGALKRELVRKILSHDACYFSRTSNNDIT
# Outline: as §1
# [11] = target: T11, OR5P3 (Homo sapiens) (UniProt Q8WZ94)
# T11 sequence (whole entry): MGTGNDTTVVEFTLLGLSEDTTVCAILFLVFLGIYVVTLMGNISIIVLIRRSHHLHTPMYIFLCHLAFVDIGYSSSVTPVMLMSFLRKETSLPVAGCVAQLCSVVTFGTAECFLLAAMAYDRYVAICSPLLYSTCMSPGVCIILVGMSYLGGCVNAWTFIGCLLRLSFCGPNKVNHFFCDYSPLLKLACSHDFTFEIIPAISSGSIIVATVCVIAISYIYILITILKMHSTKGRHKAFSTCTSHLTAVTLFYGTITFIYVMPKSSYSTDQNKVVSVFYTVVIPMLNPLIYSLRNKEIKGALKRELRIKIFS
# Outline: as §1
# [12] = target: T12, OR5T1 (Homo sapiens) (UniProt Q8NG75)
# T12 sequence (whole entry): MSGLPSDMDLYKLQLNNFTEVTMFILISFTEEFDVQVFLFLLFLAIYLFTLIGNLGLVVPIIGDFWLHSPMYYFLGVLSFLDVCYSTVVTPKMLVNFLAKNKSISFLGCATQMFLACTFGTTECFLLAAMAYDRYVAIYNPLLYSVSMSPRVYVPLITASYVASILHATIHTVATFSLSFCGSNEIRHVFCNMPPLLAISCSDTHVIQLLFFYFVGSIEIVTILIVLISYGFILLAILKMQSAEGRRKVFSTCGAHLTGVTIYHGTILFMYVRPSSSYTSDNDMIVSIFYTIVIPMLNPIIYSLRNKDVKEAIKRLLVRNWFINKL
# Outline: as §1
# [13] = target: T13, OR5T2 (Homo sapiens) (UniProt Q8NGG2)
# T13 sequence (whole entry): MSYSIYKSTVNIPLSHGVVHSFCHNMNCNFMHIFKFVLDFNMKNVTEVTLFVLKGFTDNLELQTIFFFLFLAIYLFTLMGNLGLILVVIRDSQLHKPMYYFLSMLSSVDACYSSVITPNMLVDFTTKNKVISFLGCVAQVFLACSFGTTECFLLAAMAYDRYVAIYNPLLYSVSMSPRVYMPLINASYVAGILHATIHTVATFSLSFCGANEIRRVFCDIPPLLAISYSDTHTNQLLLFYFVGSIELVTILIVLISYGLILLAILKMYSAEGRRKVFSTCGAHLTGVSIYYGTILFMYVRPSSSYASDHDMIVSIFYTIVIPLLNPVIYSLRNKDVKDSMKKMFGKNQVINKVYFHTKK
# Outline: as §1
# [14] = target: T14, OR5L2 (Homo sapiens) (UniProt Q8NGL0)
# T14 sequence (whole entry): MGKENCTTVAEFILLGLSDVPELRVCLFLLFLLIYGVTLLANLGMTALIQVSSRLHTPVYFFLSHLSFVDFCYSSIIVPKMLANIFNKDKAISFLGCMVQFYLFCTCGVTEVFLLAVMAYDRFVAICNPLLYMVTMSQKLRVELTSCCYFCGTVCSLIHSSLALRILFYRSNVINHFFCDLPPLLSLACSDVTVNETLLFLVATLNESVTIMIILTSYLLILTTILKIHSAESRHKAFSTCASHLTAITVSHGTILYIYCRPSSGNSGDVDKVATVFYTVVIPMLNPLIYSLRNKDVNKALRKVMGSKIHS
# Outline: as §1
# 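Also: active if original authors judged signal statistically different from baseline.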
compound,measurement,setting,value
COCCC(C)(C)S,odorant receptor agonist call,[1],inactive
CCc1nccnc1CC,odorant receptor agonist call,[2],inactive
same,odorant receptor agonist call,[3],inactive
Cc1cnc(C)cn1,odorant receptor agonist call,[2],inactive
same,odorant receptor agonist call,[3],inactive
Cc1cncc(C)n1,odorant receptor agonist call,[2],inactive
same,odorant receptor agonist call,[3],inactive
COc1nccnc1C(C)C,odorant receptor agonist call,[2],inactive
same,odorant receptor agonist call,[3],inactive
same,odorant receptor agonist call,[1],inactive
COc1cnccn1,odorant receptor agonist call,[2],inactive
same,odorant receptor agonist call,[3],inactive
CC1CCCCCCCCCCCCC(=O)C1 (stereo not drawn),odorant receptor agonist call,[2],inactive
same,odorant receptor agonist call,[3],inactive
same,odorant receptor agonist call,[4],inactive
same,odorant receptor agonist call,[5],inactive
same,odorant receptor agonist call,[6],inactive
same,odorant receptor agonist call,[7],inactive
same,odorant receptor agonist call,[1],inactive
same,odorant receptor agonist call,[8],inactive
same,odorant receptor agonist call,[9],inactive
same,odorant receptor agonist call,[10],inactive
same,odorant receptor agonist call,[11],inactive
same,odorant receptor agonist call,[12],inactive
same,odorant receptor agonist call,[13],inactive
CCCCC(S)C(C)CO (stereo not drawn),odorant receptor agonist call,[2],inactive
same,odorant receptor agonist call,[3],inactive
same,odorant receptor agonist call,[4],inactive
same,odorant receptor agonist call,[14],inactive
same,odorant receptor agonist call,[5],inactive
same,odorant receptor agonist call,[6],inactive
same,odorant receptor agonist call,[7],active
same,odorant receptor agonist call,[1],inactive
same,odorant receptor agonist call,[8],inactive
same,odorant receptor agonist call,[9],inactive
same,odorant receptor agonist call,[10],inactive
same,odorant receptor agonist call,[11],inactive
same,odorant receptor agonist call,[12],inactive
same,odorant receptor agonist call,[13],inactive
Cc1nccnc1C,odorant receptor agonist call,[2],inactive
same,odorant receptor agonist call,[3],inactive
CC(CO)CS (stereo not drawn),odorant receptor agonist call,[2],inactive
same,odorant receptor agonist call,[3],inactive
same,odorant receptor agonist call,[4],inactive
same,odorant receptor agonist call,[14],inactive
same,odorant receptor agonist call,[5],inactive
same,odorant receptor agonist call,[6],inactive
same,odorant receptor agonist call,[7],inactive
same,odorant receptor agonist call,[1],inactive
same,odorant receptor agonist call,[8],inactive
same,odorant receptor agonist call,[9],inactive
same,odorant receptor agonist call,[10],inactive
same,odorant receptor agonist call,[11],inactive
same,odorant receptor agonist call,[12],inactive
same,odorant receptor agonist call,[13],inactive
CC(=O)c1c(C)c([N+](=O)[O-])c(C(C)(C)C)c([N+](=O)[O-])c1C,odorant receptor agonist call,[2],inactive
same,odorant receptor agonist call,[3],inactive
same,odorant receptor agonist call,[4],inactive
same,odorant receptor agonist call,[5],inactive
same,odorant receptor agonist call,[6],inactive
same,odorant receptor agonist call,[7],inactive
same,odorant receptor agonist call,[1],inactive
same,odorant receptor agonist call,[8],inactive
same,odorant receptor agonist call,[9],inactive
same,odorant receptor agonist call,[10],inactive
same,odorant receptor agonist call,[11],inactive
same,odorant receptor agonist call,[12],inactive
same,odorant receptor agonist call,[13],inactive
